# Screens (PubChem BioAssay)
# Rows were chosen to be rich in hits. Some 7.1% of all compounds tested hit in one or more screens of this group.
# HCT116 PTEN-null = growth suppression of PTEN-null HCT116, primary screen, cell-based, CellTiter-Glo. 1.2% of 140,000 active. viability, % at 10 µM. HCT116 PTEN-null viability, 60 h; stronger effect = lower value;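 active = viability at or below a set limit, 4 SD under the median of all tested compounds, cut at about 3.7% in these data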;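 also: PTEN knockout HCT116 line with beta catenin targeted HCT116 as companion control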
# HUVEC prolif 384 = inhibitors of HUVEC proliferation, primary screen, cell-based, 384-well; 1.1% of 86,000 active; AID 648, 2007; CellTiter-Glo luminescence, 72 h; stronger effect = lower value; viability, % at 10 µM (by protocol);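 active = viability at or below 30%; inactive = viability above 30%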;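 also: 100% = median luminescence of DMSO-only cell control wells on each plate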
# Fibroblast inh = antiproliferative effect on LL 47 fibroblasts – human, LL 47 cells, CellTiter-Glo luminescence, primary screen; viability, % at 10 µM; LL 47 human lung fibroblast viability, ATP luminescence; stronger effect = lower value; AID 719, 2007; 1.1% of 85,000 active;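 active = viability at or below 50% in the single dose screen; inactive = viability above 50%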;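 also: compound exposure lasted 72 h before the ATP readout; 100% = median luminescence of untreated cell-only wells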
#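 Material: human LL 47 lung fibroblast cells; quantity: 1,150 cells/well; medium: IMEM plus 15% FBS; doses: 0.1% DMSO in all compound wells; timing: overnight attachment after seeding, then 72 h compound exposure at 37 °C; detection: CellTiter-Glo luminescence; measure: % viability of median cell-only signal; controls: cell-only wells, no compound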
# Cav32 inh = Cav3.2 calcium influx blockers – cell-based, Fluo-4 calcium fluorescence, FDSS, MLSMR library, primary screen | Cav3.2-expressing cells; stronger effect = lower value | Voltage-dependent T-type calcium channel subunit alpha-1H (Homo sapiens), O95180 | 4% of 100,000 active | B-score at 10 µM;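 active = single-dose well whose peak fluorescence ratio is a statistical outlier from its plate by either plate-standardised score or position-corrected B-score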
# H69AR inhibit = proliferation blockers of H69AR lung cancer cells, primary screen, cell-based, human, 86K library | viability, % at 10 µM | H69AR lung tumor viability, ATP luminescence, 72 h; stronger effect = lower value | 6% of 85,000 active;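 active = viability at or below 40%; inactive = viability above 40%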;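 also: multidrug resistant small cell line overexpressing MRP-1 efflux transporter; 100% = mean luminescence of untreated control wells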
# bCat KO growth = primary screen for growth suppressors in beta-catenin knockout HCT116 cells (colon tumor, human); HCT116 beta-catenin knockout viability, CellTiter-Glo, 60 h; stronger effect = lower value; viability, % at 10 µM; 1.5% of 140,000 active; AID 818, 2007;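 active = viability at or under a set limit, the compound median less 4 SD, cut at about 6% in these data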;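 also: 0% = Hyamine 1622 control at 20 µM and 100% = untreated cell control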
# * marks the source's active call; other numbers are inactive results; x = no result given.
SMILES,HCT116 PTEN-null,HUVEC prolif 384,Fibroblast inh,Cav32 inh,H69AR inhibit,bCat KO growth
N#C/C(=C\c1ccc(Sc2ccccc2)o1)c1nc2ccccc2[nH]1,91,x,x,x,x,89
Cc1ccc(OCCSCc2nc3ccccc3[nH]2)cc1,69,x,x,-5.5*,x,61
N#Cc1ccc(-c2ccc(F)cc2)nc1Oc1ccc(Cl)c(Cl)c1,1.7*,x,x,-0.4,x,2.0*
C=C(c1ccc(OC)cc1)c1ccc(OC)cc1,75,83,95,x,32*,71
O=C(c1ccccc1)N1CCN(c2ccccc2F)CC1,92,97,106,-0.71,107,89
Clc1ccccc1CN(Cc1ccccc1)c1ncnc2nc[nH]c12,101,87,91,-3.7*,36*,95
Cc1cc(C)nc(-n2nc(C)cc2NC(=O)c2cccc(S(=O)(=O)N3CCCCC3)c2)n1,69,x,x,1.7,x,90
Cc1ccccc1NS(=O)(=O)c1ccc(N2CCCC2=O)cc1,28,63,49*,0.9,26*,18
CC1=NN(c2ccc(Cl)cc2)C(=O)/C1=C\c1cccn1-c1ccc(S(N)(=O)=O)cc1,30,x,x,x,x,32
Cc1cccc(N2CCN(C(=O)CCn3c(=S)[nH]c4cc5c(cc4c3=O)OCO5)CC2C)c1 (centres undefined),50,53,95,-4*,47,42
Cn1c(SCc2nc(-c3ccc(Cl)cc3)no2)nnc1-c1ccco1,83,106,100,x,100,85
Cc1ccc(NC2=C(NCCO)C(=O)c3ccccc3C2=O)cc1,62,x,x,x,x,61
CCCCn1c(/N=C/c2cc(OC)ccc2O)nc2ccccc21,74,98,99,-0.0069,48,69
Cc1nc(N2CCN(C(=O)COc3ccccc3)CC2)c2c(C)c(C)sc2n1,23,71,101,-4*,86,22
Cn1nc(C(=O)Nc2c(-c3ccccc3)nc3sccn23)c2ccccc2c1=O,100,41,40*,-0.02,26*,97
Cc1cc2ncn(/N=C/c3cc(Br)ccc3O)c2cc1C,89,94,100,0.47,31*,84
CC(C)(C)c1ccc2c(c1)C(=O)c1ccccc1C2=O,68,x,x,x,x,70
O=C1C=C(Nc2ccc(O)cc2)CC(c2ccco2)C1 (centres undefined),32,64,80,0.16,26*,38
O=C(CN1C(=O)CCC1=O)Nc1nc(-c2ccc(Cl)s2)cs1,87,x,x,x,x,86
CC1CCCCC1NC(=O)/C(C#N)=C/c1ccccc1F (centres undefined),21,x,x,x,x,13
O=c1oc2ccccc2cc1-c1csc(Nc2nc3ccc(F)cc3s2)n1,68,x,x,x,x,80
CCOC(=O)Cc1c(C)nc2c(-c3ccc(Cl)cc3)c[nH]n2c1=O,55,57,x,x,23*,62
Cc1cccc(Cn2c(C(=O)OC(C)C)cc3c2ccn3C)c1,87,103,88,-2.8,73,80
O=c1c2c3nc4ccccc4nc3n(/N=C/c3ccco3)c2ncn1CCC1=CCCCC1,x,29*,97,-1.7,74,x
COCCn1c(-c2ccccc2)nc2c(c(=O)c3ccccc3n2C)c1=O,93,x,x,x,x,72
SMILES,HCT116 PTEN-null,HUVEC prolif 384,Fibroblast inh,Cav32 inh,H69AR inhibit,bCat KO growth
COc1ccc(S(=O)(=O)Nc2ccc(NC(C)=O)cc2)cc1OC,100,87,91,0.14,100,88
CCc1ccc(Cn2nnc(C(=O)Nc3ccc(OC)cc3OC)c2N)cc1,90,88,79,0.6,48,98
COC(=O)/C=C/C(=O)Nc1cccc(C(F)(F)F)c1,71,x,x,x,x,68
Cc1c(O)c2c(=O)n(-c3ccccc3)c(-c3ccccc3)cc2oc1=O,74,x,x,x,x,69
CCCCNC(=O)CSc1nc2cc(OC)c(OC)cc2c(=O)n1Cc1ccc(OC)cc1,0.6*,x,x,0.042,x,1.3*
c1ccc2[nH]c(CN3CCN(c4ncnc5c4oc4ccccc45)CC3)nc2c1,76,87,96,-1.3,7.1*,77
CC(C)(C)n1nnnc1C(c1ccc(C(F)(F)F)cc1)N(Cc1ccccc1)Cc1ccco1 (centres undefined),44,83,96,x,97,43
S=C(Nc1cccc(Cl)c1Cl)Nn1cnnc1,97,x,x,x,x,92
Cc1ccc2nc(NC(=O)c3cccs3)sc2c1,86,100,88,-0.076,42,61
Cc1cc(Br)ccc1OCCCCN1CCC(C)CC1,53,x,x,x,x,45
CCOc1ccc(-n2c(N)c(C(=O)NCc3ccco3)c3nc4ccccc4nc32)cc1,9,86,104,-0.75,11*,12
COC(=O)c1ccc(C(=O)OC)c(NC(=O)c2cc3ccccc3o2)c1,x,91,97,x,100,x
Cc1c(C(=O)NN)nc2ccccn12,89,x,x,x,x,92
Cc1cc(C)n(CC(O)Cn2c3ccccc3c3ccccc32)n1 (centres undefined),88,86,87,-4.1,58,96
NC(=O)[C@@H]1CCCNc2c(I)cc([N+](=O)[O-])cc2C(=O)N[C@@H](CO)C(=O)NCC(=O)N1,93,x,x,0.052,x,89
CC1CCCN(c2nc3ccccc3nc2C(C#N)S(=O)(=O)c2cccs2)C1 (centres undefined),97,84,111,-5.9*,107,101
O=C(C(Cl)Cl)N1c2ccccc2OCC1c1ccccc1 (centres undefined),15,x,x,x,x,12
Cc1cccc(S(=O)(=O)C(C#N)c2nc3ccccc3nc2N2CC(C)OC(C)C2)c1 (centres undefined),84,74,85,-2.5,70,89
O=C(CSc1nnc(COc2ccccc2)n1-c1ccccc1)c1ccccc1,70,89,85,-6.1*,90,78
S=C(NCc1ccc2c(c1)OCO2)Nc1ccc(-c2nc3ccccc3[nH]2)cc1,86,x,x,x,x,96
CCCCN(C)c1nc(-c2ccco2)c2c(c1C#N)CC(C)(C)OC2,77,93,79,-3.8*,42,83
O=C(Nc1ccccc1Cl)C1CCN(Cc2cnn(-c3ccccc3)c2-n2cccc2)CC1,69,113,92,-8.3*,64,70
Cc1ccc(NC(=O)CS(=O)CC(=O)N(c2ccc(C)cc2)C(C)C(=O)NC2CCCCC2)cc1 (centres undefined),69,81,93,-7.3*,96,84
